Source: the RNAGym collection of RNA variant scans (doi:10.1126/science.aae0568)
This sample holds only a part of the variants without activity.

B1: tRNA (parent)
chain: GUUCCGUUGGCGUAAUGGUAACGCGUCUCCCUCCUAAGGAGAAGACUGCGGGUUCGAGUCCCGUACGGAACG

Variants of: B1
Assay: yeast fitness relative to wild type (ratio to wild type); higher = fitter; tRNA-Arg(CCU), competitive growth, 37 C, YPD
Summary of the method: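 Genotype frequency changes were the basis for Darwinian fitness relative to wild type. The frequencies came from 100-nucleotide paired-end sequencing of gene amplicons from the start population and each end population of pooled yeast strains with tRNA-Arg(CCU) gene variants at the native locus. Competition ran in YPD at 37°C for 24 hours in six replicates, genotypes needed ≥ 100 starting reads, and estimates < 0.5 were set to 0.5.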

Row | Variant | yeast fitness
1 | GUUCCGUUGGCGUAACGGUAAGGCGUCUCCCUCCUAAGGAGAAGACUGCGGGUUCGAGUCCCGUACGGAACG [U16C C22G] | 0.968
2 | GUUCGGUUUGCGUAAUGGUACCGCGUCUCCCUCCUAAGGAGAAGACUGCGGGUACGGGUCCCGUACGGAACG [C5G G9U A21C U54A A57G] | ≤ 0.5
3 | GUUCCGUUGGCGUAAUGGUAACGCGUCUCCCUCCUAGGGAGAAGCCUGCGGGUUCGAGUCUCGUACGGAACG [A37G A45C C61U] | 0.579
4 | GUUCCGUUGACGUAAUGGUAACGCGUCUCCCUCCUAAGGAGAACACUGCGGGUUCGAGUCCCGUACGGAACG [G10A G44C] | 0.79
5 | GUUCCGUUGGCGUGAUGGUAACGCGUCUCCCUCCUAAGGAGAAGACUGCGGGUUCGAGUCCCCUACGGAACG [A14G G63C] | 0.78
6 | GUUCCGCUGGCGUAAUGGUAACGCGUCUCCCUCCUAGGGAGAAGACUGCGGGUUCGAGUCCCGUACGGAACG [U7C A37G] | 0.666
7 | GUUCCGUUGGUGUGAUGGUAACGCGUCUCCCUCCUAAGGAGAAGACUGAGGGUUCGAGUCCCGUACGGAACG [C11U A14G C49A] | ≤ 0.5
8 | GUUCCGUUGGCGUAAUGGUAACGGGUUCCCCUCCUAAGGAGAAGACUGCGGGUUCGAGUCCCGUACGGAACG [C24G C27U U28C] | ≤ 0.5
9 | GUUCCAUUGGCGUAAUGGUAAUGCGUCUCCCUCCUAAGGAGAAGACUGCGGGUUCGAGUCCCGUACGGAACG [G6A C22U] | 0.757
10 | GUUCCGUUGGCGUAAUGGUAGUGCGUCUCCCUCCUAAGGAGUAGACUGCGGGUUCGAGUCCCGUACGGUACG [A21G C22U A42U A69U] | ≤ 0.5
11 | GUUCCGUUGGCGUAAUGGUAAUGCGUCUCUCUCCUAAGGAGAAGACAGCGGGUUCGAGUCCUGUACGGAACG [C22U C30U U47A C62U] | ≤ 0.5
12 | GUCCGGUUGGCGUAAUGGUAUCGCGUCUCCCUCCUAAGGAGCAGACUGCGGGUUCGAGUCCCGUACGGAGCG [U3C C5G A21U A42C A70G] | 0.542
13 | GUUCCGUUGGCGUAAAGGUAACGUGUCUCCCUCAUAAGGAGAAGACUGCGGGUUCGAGUCCAGUGCGGAACG [U16A C24U C34A C62A A65G] | ≤ 0.5
14 | GUUUCGUUGGCGUAAUGGUAACGCGUCUCCCUCCUCAGGAGAAGACUGUGGGUUCGAAUCCCGUACGGAACG [C4U A36C C49U G58A] | 0.612
15 | GUUUCGUUGGCGUAAUGGUAACGCGUCUCCCUCCUUAGGAGAAGACUGCGGGUUCGAGUCCCGUACGAAACG [C4U A36U G68A] | ≤ 0.5
16 | GUUCCGUUGGCGUAAUGGUAACGCGUCUCCCUCCUACGGAGAAGACUGCGGGUUCGAGUCCUGUAGGGAACG [A37C C62U C66G] | ≤ 0.5
17 | GUUCCGUCGGCCUAAUGGUAACGCGUCUCCCUCCUAAGGAGAAGACUGCGGGUUCGAGUCCCCUACGGAACG [U8C G12C G63C] | 0.577
18 | GUUCCGUUGGCGUAAUGGUAAUGCGUGUCCCUCCUAAGGCGAAGACUGCGGGUUCGAGUCCCGUACGGAACG [C22U C27G A40C] | 0.55
19 | GUUCCGCUGGCGUAAUGGUAACGCGUCUCACUCCUAAGGAGAAGACUGCGGGUUCGAGUCCCGUACGGAACG [U7C C30A] | 0.794

Row | Variant | yeast fitness
20 | GUUCCGCUGGAGUAAUGGUAACGCGUCUCCCUACUCAGGAGAAGACUGCGGGUUCGAGUCCCCUAGGGAACG [U7C C11A C33A A36C G63C C66G] | ≤ 0.5
21 | GUUGCGUUGGCGUAAUGGUAGCGCGUCUCCCUCCUUAGGAGAAGACUGCGGGUUCGAGACCCGUACGGAACG [C4G A21G A36U U59A] | 0.502
22 | GUUCCGUUGGGGUAAUGGUAACGCGUAUCCCUCCUAAGGAGAAGACUGCGGGUUCGAGUCCCGUACGGAACG [C11G C27A] | 0.715
23 | GUUCCGUUGGCGUAAUGGCAACGGGUCUCCCUCCUAAGGAGAAGACUGCCGGUUCGAGUCCCGUACGGAACG [U19C C24G G50C] | 0.768
24 | GUUCCGUUGGCGUAUUGGUAACGCGUCUCCCUCCUAAGGAGAAGACUGCGGCUUCGAGUCCCGUACGAAACG [A15U G52C G68A] | ≤ 0.5
25 | GUUUCGGUGGCGUAAUGGUAACGCGUCUCCCUCGUAAGGAGAAGACUCCGGGUUCGAGUCUCGUACGGAACG [C4U U7G C34G G48C C61U] | ≤ 0.5
26 | GUUCCGUUGGCGAAAUGGUAACGCGUGUCCCUCCUAAGGAGUAGACUGCGGGUUCGCGUCCCGUACGGAACG [U13A C27G A42U A57C] | ≤ 0.5
27 | GUUCCGUUGGCGCAAUGGUAACGCGUCUCCCUCCUAAGGAGAAGACUGCGGGUUCGAGUCCCGUACGAAACG [U13C G68A] | 0.785
28 | GUUCGGUUGGCGUAAUGGUAACGCAUCUCCCUCCUAAGGAGAAGCCUGCGGGUUCGAGUCCCGUACGGAACG [C5G G25A A45C] | 0.705
29 | GUUCCGUUGGCGUAAUGGUAACGCGUCUCCCUCCUAACGAGAAGACUGCGGGUACGAGUCCCGUGCGGAACG [G38C U54A A65G] | ≤ 0.5
30 | GUUCCAUUGGCGUAAUGGGAACGCGUCUCCCUCCUAAGGAGAAGACUGCGGGCUCGAGUCCCGUACGGAACG [G6A U19G U53C] | ≤ 0.5
31 | GUGGCGUUGGCGUAAUGGUAAUGCGUCUUCCUCCUAAGGAGAAGACUGCGGGUUCGAGUCCCGUGCGGAACG [U3G C4G C22U C29U A65G] | ≤ 0.5
32 | GUUCCGUUGGCGUAAUGGUAACGCGUCUCCCUCCUAAGGAGAAGACUGCGGAUUGGAGUCCCGUACGGAACG [G52A C55G] | 0.561
33 | GUUCCGUUGGCGUAAUGGUAACGCGUCUCCCACCUAAGGAGAAGAAUGCGGGUUCGGGUCCCGUACGGAACG [U32A C46A A57G] | 0.614
34 | GUUCCGUUGGCAUAAUGGUAACGCGUCUCCCUCCUAAGGAGAAGACUGAGGGUUCGAGUCCCGUACGGAACG [G12A C49A] | 0.67
35 | GUUCCGUUGGCGUAAUGGUAACGCGUCUCCCUCCUAAGGAGAAGACUGCGGGUACGAGCCCCGCACGGAACG [U54A U59C U64C] | ≤ 0.5
36 | GUUCCGUUGGCGUAAUGGAAACGCGUCUCCCUCGUAAGGAGACGACUGCGGGUUCGAGUCCCGUACGGAGCG [U19A C34G A43C A70G] | ≤ 0.5
37 | GUUCCGUUCGGGUAAUGGUAACGUGUCUCCUUCCUAAGGAGAAGACUGCGGGUUCGAGUCCCGUACUGAACG [G9C C11G C24U C31U G67U] | ≤ 0.5
38 | GUUCCGUUAGCGUAAUGGUAACGCGUCCCUCUCCUAAGGAGAAGACUGCGGGUUCGAGUCCCGUACGGUACG [G9A U28C C30U A69U] | ≤ 0.5
